# Source: PubChem
# MLLE-PAM2 inh: inhibitors of PABP1 MLLE–PAM2 peptide binding, primary screen, biochemical, fluorescence polarization, FITC-PAM2, GST-MLLE | Polyadenylate-binding protein 1 (Homo sapiens), P11940 | inhibition, % at 20 µM | actives 0.36% (n = 360,000); in the data active = inhibition above about 35%, passing the limit was not always enough;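 note: plate controls were DMSO wells with GST-MLLE for no effect and wells lacking GST-MLLE protein for full effect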
# ZTA counter: ZTA (EBV) inhibition in EBNA-1 counter-screen | inhibition, % at 11 µM | actives 0.15% (n = 320,000) | AID 2234 | P03206 | ZTA-DNA binding, fluorescence polarization; in the data active = inhibition above about 33%
# Target sequence (P03206 whole entry, looked up): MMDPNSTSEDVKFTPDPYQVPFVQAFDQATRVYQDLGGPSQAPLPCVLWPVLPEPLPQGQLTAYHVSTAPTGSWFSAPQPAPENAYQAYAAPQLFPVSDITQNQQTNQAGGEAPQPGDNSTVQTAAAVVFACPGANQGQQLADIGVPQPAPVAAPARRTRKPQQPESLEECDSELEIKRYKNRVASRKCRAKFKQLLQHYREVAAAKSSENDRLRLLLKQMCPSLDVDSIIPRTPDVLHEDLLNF
# PABP polyA inh: PABP poly(A) RNA binding inhibitors, primary screen, biochemical, fluorescence polarization, uHTS; Polyadenylate-binding protein 1 (Homo sapiens), P11940; inhibition, % at 35 µM; actives 1% (n = 290,000); AID 2014, 2009;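 note: calls also rest on retests at 20 µM and on dose response follow-up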
# EBNA-1 inhibitor: EBNA-1 DNA-binding inhibitors, primary screen, biochemical, fluorescence polarization; actives 0.34% (n = 300,000); AID 1950, 2009; inhibition, % at 14.8 µM; in the data active = inhibition above about 28%
# NS3 helicase inh: inhibitors of HCV NS3 helicase, primary screen, biochemical, Cy5 molecular beacon fluorescence. Hepatitis C virus NS3 helicase. NS3 helicase DNA unwinding. inhibition, % at 10.9 µM. actives 0.56% (n = 290,000);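 active = inhibition above the mean of all tested compounds plus 3 SD, set per campaign, cut at about 35% in these data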;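 note: 0% = DMSO wells and 100% = thioflavine S control wells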
#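 Test system: hepatitis C virus NS3 helicase domain fragment enzyme. Also added: annealed dual-labelled DNA beacon duplex, ATP-started. Timing: 60 min unwinding reaction at 25 °C after ATP addition. Technique: Cy5 fluorescence. Measure: % inhibition of unwinding.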
# eIF4H FP inh: human eIF4H binding inhibitors, primary screen, translation initiation inhibitor project, biochemical, uHTS, fluorescence polarization | eIF4H fluorescence polarization binding assay | inhibition, % at 35 µM | actives 0.94% (n = 290,000);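 note: calls also rest on retests at 20 µM and on dose response follow-up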
# NS3 helicase cf: HCV NS3 helicase inhibitors, retest, confirmation, biochemical, Cy5 molecular beacon fluorescence, triplicate. shares compounds with NS3 helicase inh. NS3 helicase DNA unwinding. inhibition, % at 10.9 µM. actives 31% (n = 1,600). AID 1943, 2009;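 active = inhibition above the mean of all tested compounds plus 3 SD, cutoff set per campaign, cut at about 36% in these data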
# DNA FID counter: compounds displacing fluorescent DNA intercalator, artefact control for HCV NS3 helicase inhibitor project, biochemical, FID fluorescence, triplicate; shares compounds with NS3 helicase inh; DNA fluorescent intercalator displacement; inhibition, % at 7.9 µM; actives 4% (n = 1,600); AID 1945, 2009; in the data active = inhibition above about 37%;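 note: 0% = vehicle and 100% = reference compound; higher means more displacement of ethidium bromide from the DNA hairpin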
# FID counter DR: compounds displacing fluorescent intercalator from DNA, dose response, counter-screen for HCV NS3 helicase inhibitor project, biochemical, fluorescence; shares compounds with NS3 helicase inh; fluorescent intercalator displacement from DNA; IC50, µM; 120 tested, under 10 active
# An asterisk follows results filed as active; ? = inconclusive; . = not tested or not shown; + = active, no number. Sampled rows, rich in hits. Any-hit rate of the full collection: about 2.1%. Unless noted, the rule behind the calls is not given here.
SMILES,MLLE-PAM2 inh,ZTA counter,PABP polyA inh,EBNA-1 inhibitor,NS3 helicase inh,eIF4H FP inh,NS3 helicase cf,DNA FID counter,others
CCOC(=O)Cc1cc(=O)n2[nH]cc(-c3ccc(Cl)cc3)c2n1,7.7,8.5,13.6,-4.8,64.3*,15.8,84.3*,12.7,
O=c1cc(CSc2ccc(Cl)cc2)[nH]c2[nH]n(-c3ccccc3)c(=O)c12,23.2,3.7,23.3,11.1,40.3*,28.2,52.9*,-5.4,FID counter DR=>79.4
CSc1ccc(C2C(C(=O)c3ccco3)=C(O)C(=O)N2c2nnc(SC)s2)cc1 (configuration not stated),73.9,3.8,?,3.5,38.8*,?,89.1*,4.2,FID counter DR=>79.4
COc1ccc(Nc2nccc(-c3ccc(C#N)cc3)n2)cc1,8.1,-10.5,0.3,-0.2,36.8*,-2.7,-5.9,-7.1,
CCCCc1cc(=O)oc2cc(OCC(=O)N[C@@H](Cc3ccccc3)C(=O)O)ccc12,6.2,-1.6,-9.2,-13.0,50.0*,-4.3,24.1,-26.4,
Cc1ccc(NCC(=O)N/N=C\c2cccc(O)c2)cc1,-26.4,-14.7,7.8,0.8,4.3,2.7,.,.,
CC(C)CSC1=NSC2=NC(=O)/C(=C\c3ccccc3)C(=N)N12,6.3,4.8,-4.8,4.8,43.4*,-9.8,68.5*,8.1,
Cn1c(SCC(=O)Nc2ccccc2F)nc2c(c1=O)SCC2,12.0,-22.1,-8.5,4.8,4.3,4.3,.,.,
Cc1nc2ccccn2c1C(=O)N/N=C/c1ccc2c(c1)OCO2,-3.0,5.2,20.3,-6.3,40.1*,-2.2,-10.9,2.7,
O=C(C1=C(O)C(=O)N(CC2CCCO2)C1c1ccc(Cl)cc1Cl)c1ccco1 (configuration not stated),2.4,13.6,26.7,2.1,67.6*,-16.2,-3.0,-21.1,
COc1ccc(CNC(=O)c2c(O)c3cccc4c3n(c2=O)CCC4)cc1OC,-12.0,20.2,9.2,3.4,5.5,2.1,.,.,
O=C(N/N=C1/CC2CCC1C2)c1cc2ccccc2cc1O (configuration not stated),2.9,6.2,8.4,1.2,49.1*,2.9,1.1,-7.8,
Cn1c(SCC(=O)c2ccc(-c3ccccc3)cc2)nnc1-c1ccco1,2.5,-1.1,0.9,17.9,68.3*,58.3,4.9,-26.9,
Cc1ccc(C(=O)C2=C(O)C(=O)N(Cc3ccco3)C2c2cccc(Cl)c2)o1 (configuration not stated),-0.2,-3.7,5.5,-2.5,74.4*,-18.8,71.2*,-28.9,FID counter DR=>79.4
Cc1ccc(-n2nc(-c3ccco3)cc2C(=O)O)c(C)c1,21.7,.,-13.1,.,46.9*,78.0,26.2,-4.9,
CN(C)c1ccc(NC(=O)C2C3C=CC(C3)C2C(=O)O)cc1 (configuration not stated),17.5,.,5.4,.,55.7*,27.9,30.1,14.3,
COc1ccc(Br)cc1C1Nc2cccc3cccc(c23)N1,20.0,5.5,61.0*,-4.5,96.9*,101.9*,-28.3,27.5,
Nc1c(C(=O)CSc2n[nH]c(-c3ccccc3Br)n2)c(=O)[nH]c(=O)n1C1CC1,-14.1,10.0,.,.,.,.,.,.,
O=c1ccn(Cc2ccc(F)cc2)c2ccnc(C(F)(F)F)c12,-7.4,2.4,-12.3,-11.6,16.0,-0.6,.,.,
COc1cccc2c1NC(C(=O)O)C1CC=CC21 (configuration not stated),22.4,37.7*,+,20.1,58.0*,95.6*,93.3*,-1.8,
NS(=O)(=O)c1ccc(NC(=O)Cn2nc(C(=O)O)c3ccccc3c2=O)cc1,-10.2,-0.5,9.1,-9.5,-5.2,11.5,.,.,
Cc1nc(NC(=O)C2CCCC2)sc1Cc1ccc2c(c1)OCO2,-2.0,-5.7,-0.5,1.1,-18.7,-5.3,.,.,
CCS(=O)(=O)N1CCN(C(=O)c2ccc3nc(C)c(N(C)C(=O)CCc4ccccc4)n3c2)CC1,2.8,.,.,.,.,.,.,.,
CCCNC(=S)N1CCN(Cc2ccc3c(c2)OCO3)CC1,-124.4,-9.0,8.7,-3.2,54.8*,11.1,-5.6,11.2,
CC1=Nc2ccccc2/C1=C/c1c(N)n2c(S(=O)(=O)CC(C)C)nsc2nc1=O,-16.7,.,1.6,.,36.1*,9.9,54.3*,-14.8,
SMILES,MLLE-PAM2 inh,ZTA counter,PABP polyA inh,EBNA-1 inhibitor,NS3 helicase inh,eIF4H FP inh,NS3 helicase cf,DNA FID counter,others
COc1ccc(/C=C2\SC(=S)N(CCC(=O)Nc3cccc(C(=O)O)c3)C2=O)cc1,7.7,21.1,23.5,1.4,38.8*,-4.9,51.5*,7.0,
CCOC(=O)CC(=O)CSc1nc2c(c(-c3cccs3)c1C#N)CCC2,-8.8,8.6,-1.8,-8.2,40.6*,16.3,4.0,-3.4,
COC(=O)c1cccc(NC(=S)Nc2ccc(Cl)c(Cl)c2)c1,16.7,-1.3,0.9,-7.9,-6.4,-6.3,.,.,
Oc1oc(-c2ccccc2)nc1C=NCc1ccccc1,2.9,-5.6,-5.6,-4.8,-4.6,-0.2,.,.,
COc1cc(NC(=O)c2ccc(OC)c([N+](=O)[O-])c2)ccc1NC(=O)c1ccco1,3.1,-10.2,4.1,4.9,-8.8,4.6,.,.,
COc1cccc(CNC(=O)CCCCCn2c(=S)[nH]c3ccc(N4CCOCC4)cc3c2=O)c1,.,-0.6,-4.9,12.2,7.5,60.0,.,.,
Cc1ccccc1Oc1ccc2c(c1)[C@@H]1C[C@H](N(C)C(=S)Nc3ccc(F)cc3)[C@H]([C@H](C)O)C(=O)N1CC2,-53.0,.,.,.,.,.,.,.,
Cc1cc(NC(=O)C2CC(=O)N(c3ccccc3C)C2)no1 (configuration not stated),-1.0,-5.9,3.9,-15.1,36.0*,103.9,-9.3,-0.3,
COc1cccc(-c2cnc(C(O)c3cc(C)ccc3C)[nH]2)c1 (configuration not stated),-7.1,.,.,.,.,.,.,.,
O=C1S/C(=C\c2ccc(O)c([N+](=O)[O-])c2)C(=O)N1c1ccccc1Cl,12.4,-3.2,19.2,-12.1,27.1,0.6,.,.,
O=C(C/C=N/OCc1ccc(Cl)cc1Cl)c1ccccc1,-4.8,-3.1,-7.4,-7.7,4.3,-11.3,.,.,
CN(C)C(=O)c1cn(-c2ccc(Cl)cc2)c(=O)c2ccccc12,-10.5,-9.1,2.2,-5.1,2.4,2.5,.,.,
